ChEMBL document CHEMBL3779800 (ACS Med Chem Lett, 2016)

Experiments:
[1] = biological target: T1, Amine oxidase [flavin-containing] A (Homo sapiens, UniProt P21397); experiment: Competitive inhibition of recombinant human MAO-A using p-tyramine as substrate preincubated for 15 mins followed by substrate addition by Lineweaver-Burk plot analysis
T1 sequence (P21397 whole entry): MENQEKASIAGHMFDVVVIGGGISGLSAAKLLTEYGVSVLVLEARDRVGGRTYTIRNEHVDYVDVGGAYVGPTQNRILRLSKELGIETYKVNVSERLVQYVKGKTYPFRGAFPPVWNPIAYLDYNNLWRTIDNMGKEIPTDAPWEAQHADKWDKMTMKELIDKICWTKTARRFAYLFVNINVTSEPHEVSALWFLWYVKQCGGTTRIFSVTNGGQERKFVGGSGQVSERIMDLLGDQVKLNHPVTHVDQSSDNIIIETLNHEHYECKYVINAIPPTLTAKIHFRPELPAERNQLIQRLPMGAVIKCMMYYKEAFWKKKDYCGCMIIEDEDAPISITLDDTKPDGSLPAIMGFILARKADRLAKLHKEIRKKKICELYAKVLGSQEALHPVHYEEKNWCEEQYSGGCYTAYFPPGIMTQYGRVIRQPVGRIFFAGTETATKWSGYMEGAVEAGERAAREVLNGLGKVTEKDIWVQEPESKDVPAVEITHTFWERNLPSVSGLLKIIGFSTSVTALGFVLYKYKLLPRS

[2] = biological target: T1, Amine oxidase [flavin-containing] A; experiment: Reversible inhibition of recombinant human MAO-A using p-tyramine as substrate incubated for 1 hr by centrifugation ultra filtration method
[3] = biological target: T1, Amine oxidase [flavin-containing] A; experiment: Suicide inhibition of recombinant human MAO-A using p-tyramine as substrate preincubated for 15 mins followed by substrate addition by Lineweaver-Burk plot analysis
[4] = biological target: T1, Amine oxidase [flavin-containing] A; experiment: Irreversible inhibition of recombinant human MAO-A using p-tyramine as substrate incubated for 1 hr by centrifugation ultra filtration method
Outline: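 Reversibility of hMAO-A inhibition assessed by a centrifugation-ultrafiltration method. Enzyme activity was read as H2O2 production from p-tyramine using Amplex Red fluorescence. Compounds were checked for direct reaction with Amplex Red and for resorufin quenching, tested at their maximum concentration against various resorufin concentrations. Racemic compounds were used.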

[5] = biological target: T1, Amine oxidase [flavin-containing] A; experiment: Inhibition of recombinant human MAO-A using p-tyramine as substrate assessed as H2O2 production preincubated for 15 mins followed by substrate addition measured for 15 mins by amplex red assay
Outline: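 H2O2 formed from p-tyramine, a substrate shared by hMAO-A and hMAO-B, was measured with an Amplex Red MAO kit. Compounds were checked for direct reaction with the Amplex Red reagent. They were also checked for resorufin quenching by combining the highest compound concentration with various resorufin concentrations. Protein was determined by Bradford with BSA standard. Values are mean ± SEM of three independent experiments.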

[6] = biological target: T2, Amine oxidase [flavin-containing] B (Homo sapiens, UniProt P27338); experiment: Inhibition of recombinant human MAO-B using p-tyramine as substrate assessed as H2O2 production preincubated for 15 mins followed by substrate addition measured for 15 mins by amplex red assay
T2 sequence (P27338 whole entry): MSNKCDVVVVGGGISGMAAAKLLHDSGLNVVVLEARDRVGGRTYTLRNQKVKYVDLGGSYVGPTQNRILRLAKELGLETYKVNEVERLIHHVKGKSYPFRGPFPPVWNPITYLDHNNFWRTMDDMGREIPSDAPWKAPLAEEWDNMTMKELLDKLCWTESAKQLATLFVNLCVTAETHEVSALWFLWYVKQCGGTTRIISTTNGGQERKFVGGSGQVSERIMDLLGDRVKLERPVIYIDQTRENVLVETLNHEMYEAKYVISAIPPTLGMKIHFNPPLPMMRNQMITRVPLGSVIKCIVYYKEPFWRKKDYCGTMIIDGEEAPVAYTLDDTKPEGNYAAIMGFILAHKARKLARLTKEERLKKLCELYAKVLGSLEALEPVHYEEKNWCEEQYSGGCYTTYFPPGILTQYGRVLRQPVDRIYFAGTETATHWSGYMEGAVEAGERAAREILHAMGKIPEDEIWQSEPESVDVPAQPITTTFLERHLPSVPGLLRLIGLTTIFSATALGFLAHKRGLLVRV

[7] = organism: Homo sapiens; experiment: Selectivity index, ratio of Ki for recombinant human MAO-A to Ki for recombinant human MAO-B
Outline: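 SI is Ki(MAO-A)/Ki(MAO-B). Each Ki comes from the Amplex Red H2O2 assay with p-tyramine substrate and is the mean ± SEM of three independent experiments. Racemates were tested. A lower SI indicates MAO-A preference and a higher SI indicates MAO-B preference.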

With `COc1cc(/C=C/C(=O)CC(=O)/C=C/c2ccc(O)c(OC)c2)ccc1O` [CURCUMIN] the “inhibition (INH)” value [1] was “Active” and the “inhibition (INH)” value [2] was “Active”.
With `C#CCN(C)[C@H](C)Cc1ccccc1` [SELEGILINE] the “inhibition (INH)” value [3] was “Active” and the “inhibition (INH)” value [4] was “Active”.
For `O=C(NCCN1CCOCC1)c1ccc(Cl)cc1` [MOCLOBEMIDE], the “inhibition (INH)” value [1] was “Active” and the “inhibition (INH)” value [2] was “Active”.
`COc1cc(C2=NNC(c3ccccc3)C2)ccc1O` (racemic) gave a Ki [5] of 5.02 µM, a Ki [6] of 0.35 µM and a Ratio Ki [7] of 14.3. The “inhibition (INH)” value [1] was “Active” and the “inhibition (INH)” value [2] was “Active”.
Work on `COc1cc(C2=NN(C(=O)c3ccccc3)C(c3ccccc3)C2)ccc1O` (racemic) yielded a Ki [5] of 4.25 µM, a Ki [6] of 41 µM and a Ratio Ki [7] of 0.104. The “inhibition (INH)” value [1] was “Active” and the “inhibition (INH)” value [2] was “Active”.
In the case of `CCOC(=O)N1N=C(c2ccc(O)c(OC)c2)CC1c1ccccc1` (racemic), the Ki [5] is reported as 0.44 µM, the Ki [6] is reported as 201 µM and the Ratio Ki [7] is reported as 0.002. For the same compound, the “inhibition (INH)” value [1] was “Active” and the “inhibition (INH)” value [2] was “Active”.
Compound `COc1cc(C2=NN(C(N)=S)C(c3ccccc3)C2)ccc1O` (racemic) has a Ki [5] of 2.58 µM, a Ki [6] of 2.78 µM and a Ratio Ki [7] of 0.928. For the same compound, the “inhibition (INH)” value [1] was “Active” and the “inhibition (INH)” value [2] was “Active”.
For `COc1cc(C2=NN(C(=S)Nc3ccccc3)C(c3ccccc3)C2)ccc1O` (racemic), the Ki [5] was 0.55 µM, the Ki [6] was 15.9 µM and the Ratio Ki [7] was 0.035. The “inhibition (INH)” value [1] was “Active” and the “inhibition (INH)” value [2] was “Active”.
`COc1cc(C2=NN(c3ccccc3)C(c3ccccc3)C2)ccc1O` (racemic) was tested, and the Ki [5] was 2.16 µM, the “inhibition (INH)” value [1] was “Active” and the “inhibition (INH)” value [2] was “Active”.
With `COc1cc(C2=NN(C(C)=O)C(c3ccccc3)C2)ccc1O` (racemic) the Ki [5] was 3.87 µM, the “inhibition (INH)” value [1] was “Active” and the “inhibition (INH)” value [2] was “Active”.
`COc1cc(C2=NN(C(=O)Oc3ccccc3)C(c3ccccc3)C2)ccc1O` (racemic) showed a Ki [5] of 0.29 µM, a Ki [6] of 4 µM and a Ratio Ki [7] of 0.073. The “inhibition (INH)” value [1] was “Active” and the “inhibition (INH)” value [2] was “Active”.
For `COc1cc(C2=NN(S(=O)(=O)c3ccc(C)cc3)C(c3ccccc3)C2)ccc1O` (racemic), the Ki [5] was 0.06 µM, the Ki [6] was 5900 µM and the Ratio Ki [7] was 1.02e-05. For the same compound, the “inhibition (INH)” value [1] was “Active” and the “inhibition (INH)” value [2] was “Active”.
With `COc1cc(C2=NN(C(=N)N)C(c3ccccc3)C2)ccc1O` (racemic) the Ki [5] was 9.55 µM, the Ki [6] was 201 µM and the Ratio Ki [7] was 0.047. For the same compound, the “inhibition (INH)” value [1] was “Active” and the “inhibition (INH)” value [2] was “Active”.
